# Columns and labels:
# [1] = AUC in Wistar rat at 10 mg/kg, iv; assay type: ADME, organism-based; design: dose 10 mg/kg, route intravenous; conditions: plasma
# Procedure, shortened: (§1)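 Groups of three Wistar Han rats; bolus injection via cannulated jugular vein at 2 or 10 mg/kg. Serial 200 µL whole-blood samples at time intervals; plasma levels by LC-MS/MS; parameters by noncompartmental analysis.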
# [2] = Volume of distribution in Wistar rat at 10 mg/kg, iv; assay type: ADME, organism-based; design: dose 10 mg/kg, route intravenous; conditions: in vivo, read-out: Vdss; procedure, shortened: as §1
# Streptococcus pneumoniae [3] = assay: Antibacterial activity against linezolid-resistant Streptococcus pneumoniae; assay type: functional
# Procedure, shortened: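 Broth microdilution per CLSI guidelines. Compounds were dissolved in 100% DMSO and diluted to 2% DMSO (v/v), 64 to 0.06 µg/mL, in 2.2% (w/v) Mueller Hinton broth with 0.65% (v/v) lysed horse blood. Plates were incubated at 35 °C in 5% CO2 and read at 620 nm.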
# [4] = Clearance in Wistar rat at 10 mg/kg, iv; assay type: ADME, organism-based; design: dose 10 mg/kg, route intravenous; conditions: in vivo; procedure, shortened: as §1
# [5] = Oral bioavailability in Wistar rat at 10 mg/kg, po; assay type: ADME, organism-based; conditions: in vivo
# Procedure, shortened: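 Wistar Han rats, groups of three; 10 mg/kg given by oral gavage, compared against iv dosing. Serial whole-blood sampling, plasma drug by LC-MS/MS, noncompartmental pharmacokinetic analysis.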
# [6] = Solubility by nephelometric analysis; assay type: physicochemical
# Procedure, shortened: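 Nephelometry after diluting compounds into the MAO-A assay mixture (100 mM potassium phosphate, pH 7.4).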
# [7] = target: T1, Amine oxidase [flavin-containing] A (Homo sapiens, UniProt P21397); assay: Inhibition of human liver MAOA expressed in yeast
# T1 sequence (P21397 whole entry): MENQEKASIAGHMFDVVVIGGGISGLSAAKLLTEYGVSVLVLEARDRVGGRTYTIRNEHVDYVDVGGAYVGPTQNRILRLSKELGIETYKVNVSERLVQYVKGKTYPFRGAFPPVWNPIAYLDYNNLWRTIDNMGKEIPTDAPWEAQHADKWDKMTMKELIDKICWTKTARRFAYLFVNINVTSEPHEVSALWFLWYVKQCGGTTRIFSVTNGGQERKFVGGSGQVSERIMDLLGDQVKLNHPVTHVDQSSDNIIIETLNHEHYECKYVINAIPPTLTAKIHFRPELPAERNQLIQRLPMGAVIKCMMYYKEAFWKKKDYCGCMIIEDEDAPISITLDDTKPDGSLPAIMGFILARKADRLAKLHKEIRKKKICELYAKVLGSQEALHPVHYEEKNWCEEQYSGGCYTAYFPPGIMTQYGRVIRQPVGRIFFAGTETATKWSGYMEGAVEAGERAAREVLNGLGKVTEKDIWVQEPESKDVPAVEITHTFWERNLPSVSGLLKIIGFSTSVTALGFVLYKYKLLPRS
# Haemophilus influenzae = assay: Antibacterial activity against Haemophilus influenzae ATCC 51907; assay type: functional
# Procedure, shortened: (§2)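 CLSI broth microdilution, 64 to 0.06 µg/mL, 2% DMSO final. Media: S. aureus, Mueller Hinton broth; H. influenzae, MHB plus 0.5% yeast extract, 15 µg/mL hematin, 1.5 µg/mL NAD; S. pneumoniae, MHB plus 0.65% lysed horse blood. 35 °C, aerobic (S. aureus) or 5% CO2.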
# Staphylococcus aureus = assay: Antibacterial activity against methicillin-susceptible Staphylococcus aureus AP601055; assay type: functional; procedure, shortened: as §2
# [8] = Half life in Wistar rat at 10 mg/kg, iv; assay type: ADME, organism-based; design: dose 10 mg/kg, route intravenous; conditions: in vivo; procedure, shortened: as §1
# Streptococcus pneumoniae [9] = assay: Antibacterial activity against penicillin-susceptible Streptococcus pneumoniae AP671401; assay type: functional; procedure, shortened: as §2
# Homo sapiens = species: Homo sapiens; assay: Protein binding in human plasma; conditions: read-out: PPB (converted)
# Cytochrome P450 2C9 = Cytochrome P450 2C9 (Homo sapiens, UniProt P11712); assay: Inhibition of human recombinant CYP2C9; assay type: ADME
# Procedure, shortened: (§3)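 Recombinant human P450s, compound at 0.2-20 µM; fluorogenic substrates: 3-cyano-7-ethoxycoumarin (1A2), 7-methoxy-4-trifluoromethylcoumarin (2C9, 2C19), 7-methoxy-4-(aminomethyl)coumarin (2D6). Fluorescence detection; IC50 determined.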
# Cytochrome P450 1A2 = target: T2, Cytochrome P450 1A2 (Homo sapiens, UniProt P05177); assay: Inhibition of human recombinant CYP1A2; assay type: ADME; procedure, shortened: as §3
# T2 sequence (P05177 whole entry): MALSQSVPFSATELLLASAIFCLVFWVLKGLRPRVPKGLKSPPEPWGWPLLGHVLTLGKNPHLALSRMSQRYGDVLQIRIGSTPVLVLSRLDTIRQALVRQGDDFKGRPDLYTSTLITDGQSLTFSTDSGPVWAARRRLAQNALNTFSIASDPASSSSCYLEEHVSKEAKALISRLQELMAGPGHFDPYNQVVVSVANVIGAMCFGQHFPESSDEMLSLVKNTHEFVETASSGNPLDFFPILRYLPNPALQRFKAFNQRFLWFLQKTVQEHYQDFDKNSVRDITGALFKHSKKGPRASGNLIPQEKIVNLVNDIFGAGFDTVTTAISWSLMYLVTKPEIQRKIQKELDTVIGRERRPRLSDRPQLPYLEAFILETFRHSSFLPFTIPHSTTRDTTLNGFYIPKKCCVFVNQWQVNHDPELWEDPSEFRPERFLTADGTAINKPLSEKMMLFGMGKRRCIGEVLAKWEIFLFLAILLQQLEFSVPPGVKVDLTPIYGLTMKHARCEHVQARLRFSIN
# Cytochrome P450 2C19 = Cytochrome P450 2C19 (Homo sapiens, UniProt P33261); assay: Inhibition of human recombinant CYP2C19; assay type: ADME; procedure, shortened: as §3
# Cytochrome P450 3A4 = Cytochrome P450 3A4 (Homo sapiens, UniProt P08684); assay: Inhibition of human recombinant CYP3A4; assay type: ADME
# Cytochrome P450 2D6 = Cytochrome P450 2D6 (Homo sapiens, UniProt P10635); assay: Inhibition of human recombinant CYP2D6; assay type: ADME; procedure, shortened: as §3
# Cytochrome P450 2D6, sequence (P10635 whole entry): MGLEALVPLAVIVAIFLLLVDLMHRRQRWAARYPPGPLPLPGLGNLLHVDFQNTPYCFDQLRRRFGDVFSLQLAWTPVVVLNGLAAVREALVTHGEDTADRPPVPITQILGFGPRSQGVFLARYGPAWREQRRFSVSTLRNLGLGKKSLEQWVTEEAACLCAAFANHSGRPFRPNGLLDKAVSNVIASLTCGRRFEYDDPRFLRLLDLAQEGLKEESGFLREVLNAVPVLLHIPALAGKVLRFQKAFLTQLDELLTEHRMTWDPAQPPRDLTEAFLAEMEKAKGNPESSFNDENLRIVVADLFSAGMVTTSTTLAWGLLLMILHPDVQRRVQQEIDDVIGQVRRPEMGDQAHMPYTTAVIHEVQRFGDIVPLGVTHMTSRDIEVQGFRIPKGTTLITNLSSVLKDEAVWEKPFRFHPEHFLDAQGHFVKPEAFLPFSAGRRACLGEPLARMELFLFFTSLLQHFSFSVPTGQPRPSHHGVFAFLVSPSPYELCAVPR
# Cytochrome P450 3A4, sequence (P08684 whole entry): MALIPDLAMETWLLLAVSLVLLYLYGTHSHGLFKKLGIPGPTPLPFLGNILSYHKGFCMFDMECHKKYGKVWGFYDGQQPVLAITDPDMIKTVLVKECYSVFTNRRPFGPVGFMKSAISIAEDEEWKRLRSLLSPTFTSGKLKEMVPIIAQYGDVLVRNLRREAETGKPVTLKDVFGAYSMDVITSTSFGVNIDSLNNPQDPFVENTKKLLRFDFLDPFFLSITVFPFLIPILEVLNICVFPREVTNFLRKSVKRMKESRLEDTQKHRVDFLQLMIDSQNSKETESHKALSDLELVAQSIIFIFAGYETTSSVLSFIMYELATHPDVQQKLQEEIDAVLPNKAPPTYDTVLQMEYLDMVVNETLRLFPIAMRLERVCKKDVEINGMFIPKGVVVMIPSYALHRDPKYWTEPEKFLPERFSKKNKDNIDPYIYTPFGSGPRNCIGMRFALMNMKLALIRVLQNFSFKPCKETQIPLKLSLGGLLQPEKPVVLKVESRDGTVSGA
# Cytochrome P450 2C9, sequence (P11712 whole entry): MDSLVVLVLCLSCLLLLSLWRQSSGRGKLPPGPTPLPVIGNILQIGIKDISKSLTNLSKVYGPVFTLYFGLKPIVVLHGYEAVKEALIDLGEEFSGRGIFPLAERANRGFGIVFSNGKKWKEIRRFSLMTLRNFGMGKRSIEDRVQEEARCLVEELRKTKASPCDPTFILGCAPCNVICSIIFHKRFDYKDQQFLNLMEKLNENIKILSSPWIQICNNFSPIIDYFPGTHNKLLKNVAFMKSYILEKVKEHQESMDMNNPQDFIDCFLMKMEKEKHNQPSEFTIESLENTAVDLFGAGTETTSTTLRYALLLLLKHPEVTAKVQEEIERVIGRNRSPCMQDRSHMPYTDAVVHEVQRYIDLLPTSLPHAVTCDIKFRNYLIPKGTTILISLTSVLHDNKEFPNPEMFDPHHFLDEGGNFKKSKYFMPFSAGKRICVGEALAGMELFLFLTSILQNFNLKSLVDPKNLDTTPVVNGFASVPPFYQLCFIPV
# Cytochrome P450 2C19, sequence (P33261 whole entry): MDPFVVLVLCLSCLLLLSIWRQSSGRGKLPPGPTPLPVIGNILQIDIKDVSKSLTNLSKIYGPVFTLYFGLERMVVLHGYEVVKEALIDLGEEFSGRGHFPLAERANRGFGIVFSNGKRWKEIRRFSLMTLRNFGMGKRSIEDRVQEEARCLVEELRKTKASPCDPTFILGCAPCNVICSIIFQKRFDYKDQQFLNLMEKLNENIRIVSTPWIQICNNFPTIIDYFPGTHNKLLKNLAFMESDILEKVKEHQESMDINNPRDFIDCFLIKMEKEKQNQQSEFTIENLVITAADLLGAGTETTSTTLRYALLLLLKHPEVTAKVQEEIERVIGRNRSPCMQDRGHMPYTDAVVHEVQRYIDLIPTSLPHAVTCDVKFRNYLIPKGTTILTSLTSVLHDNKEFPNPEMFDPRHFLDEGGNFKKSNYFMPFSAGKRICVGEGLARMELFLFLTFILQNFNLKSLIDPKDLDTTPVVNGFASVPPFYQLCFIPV
SMILES,AUC [1],Vd [2],MIC (Streptococcus pneumoniae [3]),clearance [4],bioavailability [5],solubility kinetic [6],Ki [7],MIC (Haemophilus influenzae),MIC (Staphylococcus aureus),half-life [8],MIC (Streptococcus pneumoniae [9]),fraction unbound (Homo sapiens),IC50 (Cytochrome P450 2C9),IC50 (Cytochrome P450 1A2),IC50 (Cytochrome P450 2C19),IC50 (Cytochrome P450 3A4),IC50 (Cytochrome P450 2D6)
C[C@H](O)c1ccc(-c2ccc(N3C[C@H](Cn4ccnn4)OC3=O)cc2F)cn1,6700 ng·h/mL,1.3 L/kg,1 µg/mL,25 mL/min/kg,100%,> 400 µM,5.9 µM,2 µg/mL,0.5 µg/mL,1 h,< 0.06 µg/mL,–,–,–,–,–,–
CO[C@@H](C)c1ccc(-c2ccc(N3C[C@H](Cn4ccnn4)OC3=O)cc2F)cn1,–,–,4 µg/mL,–,–,> 400 µM,2.5 µM,16 µg/mL,1 µg/mL,–,0.25 µg/mL,–,–,–,–,–,–
CC(C)(O)c1ccc(-c2ccc(N3C[C@H](Cn4ccnn4)OC3=O)cc2F)cn1,–,–,2 µg/mL,–,–,200 µM,6 µM,8 µg/mL,1 µg/mL,–,0.25 µg/mL,–,–,–,–,–,–
O=C1O[C@@H](Cn2ccnn2)CN1c1ccc(-c2ccc(C(O)CO)nc2)c(F)c1 (some centres not stated),3900 ng·h/mL,1 L/kg,1 µg/mL,43 mL/min/kg,–,> 400 µM,–,1 µg/mL,0.25 µg/mL,0.45 h,< 0.06 µg/mL,0.54,–,–,–,–,–
O=C1O[C@@H](Cn2ccnn2)CN1c1ccc(-c2ccc(C(O)C3CCNCC3)nc2)c(F)c1 (some centres not stated),–,–,32 µg/mL,–,–,> 400 µM,136 µM,64 µg/mL,64 µg/mL,–,4 µg/mL,–,–,–,–,–,–
CC(C)NCC(O)c1ccc(-c2ccc(N3C[C@H](Cn4ccnn4)OC3=O)cc2F)cn1 (some centres not stated),–,–,2 µg/mL,–,–,> 400 µM,> 178 µM,4 µg/mL,4 µg/mL,–,0.5 µg/mL,–,–,–,–,–,–
CN(C)CC(O)c1ccc(-c2ccc(N3C[C@H](Cn4ccnn4)OC3=O)cc2F)cn1 (some centres not stated),–,–,2 µg/mL,–,–,> 400 µM,> 178 µM,4 µg/mL,4 µg/mL,–,0.25 µg/mL,–,–,–,–,–,–
CC(=O)c1ccc(-c2ccc(N3C[C@H](Cn4ccnn4)OC3=O)cc2F)cn1,–,–,0.5 µg/mL,–,–,50 µM,0.7 µM,2 µg/mL,0.25 µg/mL,–,< 0.06 µg/mL,–,–,–,–,–,–
O=C(c1ccc(-c2ccc(N3C[C@H](Cn4ccnn4)OC3=O)cc2F)cn1)C1CNC1,–,–,4 µg/mL,–,–,200 µM,4.5 µM,16 µg/mL,8 µg/mL,–,1 µg/mL,–,–,–,–,–,–
O=C(Cn1ccnc1)c1ccc(-c2ccc(N3C[C@H](Cn4ccnn4)OC3=O)cc2F)cn1,–,–,0.5 µg/mL,–,–,12.5 µM,> 12 µM,2 µg/mL,0.25 µg/mL,–,–,–,–,–,–,–,–
COCc1ccc(-c2ccc(N3C[C@H](Cn4ccnn4)OC3=O)cc2F)cn1,–,–,1 µg/mL,–,–,100 µM,1.7 µM,4 µg/mL,0.5 µg/mL,–,0.13 µg/mL,–,–,–,–,–,–
CO[C@H](C)c1ccc(-c2ccc(N3C[C@H](Cn4ccnn4)OC3=O)cc2F)cn1,–,–,2 µg/mL,–,–,> 400 µM,3 µM,8 µg/mL,1 µg/mL,–,0.25 µg/mL,–,–,–,–,–,–
CN1CCN(CCCC(=O)c2ccc(-c3ccc(N4C[C@H](Cn5ccnn5)OC4=O)cc3F)cn2)CC1,–,–,0.5 µg/mL,–,–,> 400 µM,10.5 µM,8 µg/mL,1 µg/mL,–,< 0.06 µg/mL,0.5,–,–,–,–,–
O=C(CCCN1CCOCC1)c1ccc(-c2ccc(N3C[C@H](Cn4ccnn4)OC3=O)cc2F)cn1,–,–,0.5 µg/mL,–,–,100 µM,–,4 µg/mL,0.5 µg/mL,–,0.13 µg/mL,0.35,–,–,–,–,–
O=C(CC1CCNCC1)c1ccc(-c2ccc(N3C[C@H](Cn4ccnn4)OC3=O)cc2F)cn1,800 ng·h/mL,15 L/kg,0.5 µg/mL,196 mL/min/kg,–,> 400 µM,28 µM,8 µg/mL,1 µg/mL,2.4 h,0.13 µg/mL,–,–,–,–,–,–
Cc1cn(CC(=O)c2ccc(-c3ccc(N4C[C@H](Cn5ccnn5)OC4=O)cc3F)cn2)cn1,–,–,0.5 µg/mL,> 100 mL/min/kg,–,12.5 µM,> 5.6 µM,2 µg/mL,0.5 µg/mL,–,< 0.06 µg/mL,0.31,> 20 µM,> 20 µM,> 20 µM,> 20 µM,> 20 µM
O=C(c1ccc(-c2ccc(N3C[C@H](Cn4ccnn4)OC3=O)cc2F)cn1)C1CCNCC1,4000 ng·h/mL,3.8 L/kg,0.5 µg/mL,38 mL/min/kg,–,100 µM,> 44 µM,4 µg/mL,0.5 µg/mL,2.4 h,0.13 µg/mL,–,–,–,–,–,–
CN1CCN(CCCC(O)c2ccc(-c3ccc(N4C[C@H](Cn5ccnn5)OC4=O)cc3F)cn2)CC1 (some centres not stated),–,–,1 µg/mL,–,–,> 400 µM,41 µM,8 µg/mL,2 µg/mL,–,0.25 µg/mL,–,–,–,–,–,–
O=C1O[C@@H](Cn2ccnn2)CN1c1ccc(-c2ccc(C(O)CN3CCOCC3)nc2)c(F)c1 (some centres not stated),–,–,2 µg/mL,–,–,> 400 µM,–,4 µg/mL,1 µg/mL,–,0.25 µg/mL,0.67,–,–,–,–,–
CC(C)C(O)c1ccc(-c2ccc(N3C[C@H](Cn4ccnn4)OC3=O)cc2F)cn1 (some centres not stated),–,–,2 µg/mL,–,–,> 400 µM,11.3 µM,16 µg/mL,0.5 µg/mL,–,0.25 µg/mL,–,–,–,–,–,–
O=C1O[C@@H](Cn2ccnn2)CN1c1ccc(-c2cccnc2)c(F)c1,–,–,1 µg/mL,–,–,12.5 µM,< 0.3 µM,2 µg/mL,0.25 µg/mL,–,< 0.06 µg/mL,–,> 20 µM,> 20 µM,> 20 µM,6.8 µM,6.6 µM
O=C1O[C@@H](Cn2ccnn2)CN1c1ccc(-c2ccc(CO)nc2)c(F)c1,–,–,1 µg/mL,–,–,100 µM,–,1 µg/mL,0.25 µg/mL,–,0.13 µg/mL,–,> 20 µM,> 20 µM,> 20 µM,> 20 µM,> 20 µM
C[C@@H](O)c1ccc(-c2ccc(N3C[C@H](Cn4ccnn4)OC3=O)cc2F)cn1,–,–,1 µg/mL,–,–,> 400 µM,4.3 µM,2 µg/mL,0.25 µg/mL,–,< 0.06 µg/mL,–,–,–,–,–,–
O=C1O[C@@H](Cn2ccnn2)CN1c1ccc(-c2ccc(C(O)C3CNC3)nc2)c(F)c1 (some centres not stated),–,–,> 64 µg/mL,–,–,> 400 µM,58 µM,64 µg/mL,64 µg/mL,–,16 µg/mL,–,–,–,–,–,–
